Here are results for seven molecules from ChEMBL document CHEMBL1146567, “Isolation and structure of ruprechstyril from Ruprechtia tangarana” (2003).

Converted amounts (≈) assume the structure as drawn. The source made the active and inactive calls. The rule behind the calls is not given here.

In one assay the test system is P388. Nature of the assay: Cytotoxicity against mouse P388 cells. The class given is functional.
For another assay, the system named is Cryptococcus neoformans. The experiment in a line: Antimicrobial activity against Cryptococcus neoformans up to 64 ug/mL by broth microdilution susceptibility assay. The class given is functional, organism-based. The method, boiled down:
(§1)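 Broth microdilution susceptibility testing. Growth inhibition read-out is reported as the minimum inhibitory concentration, in μg/mL.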

A further assay relates to Streptococcus pneumoniae. The experiment in a line: Antimicrobial activity against Streptococcus pneumoniae up to 64 ug/mL by broth microdilution susceptibility assay. Type of assay: functional, organism-based. The essentials:
as §1

The next assay relates to Escherichia coli. Nature of the assay: Antimicrobial activity against Escherichia coli up to 64 ug/mL by broth microdilution susceptibility assay. Type of assay: functional, organism-based. The essentials: as §1
Assay [1] has as its system Enterococcus faecalis. Nature of the assay: Antimicrobial activity against Enterococcus faecalis up to 64 ug/mL by broth microdilution susceptibility assay. Type of assay: functional, organism-based. The method, boiled down:
as §1

For assay [2], the system named is Micrococcus luteus. The experiment in a line: Antimicrobial activity against Micrococcus luteus up to 64 ug/mL by broth microdilution susceptibility assay. The class given is functional, organism-based. The essentials:
as §1
On the technique in general: Broth dilution looks for growth in wells or tubes with falling amounts of substance.

The next assay deals with Enterobacter cloacae. Nature of the assay: Antimicrobial activity against Enterobacter cloacae up to 64 ug/mL by broth microdilution susceptibility assay. Type of assay: functional, organism-based. The essentials: as §1
Another assay deals with Neisseria gonorrhoeae. The experiment in a line: Antimicrobial activity against Neisseria gonorrhoeae up to 64 ug/mL by broth microdilution susceptibility assay. The class given is functional, organism-based. The method, boiled down:
as §1

A further assay relates to Candida albicans. The experiment in a line: Antimicrobial activity against Candida albicans up to 64 ug/mL by broth microdilution susceptibility assay. Type of assay: functional, organism-based. The method, boiled down:
as §1

The subject of the next assay is Staphylococcus aureus. Nature of the assay: Antimicrobial activity against Staphylococcus aureus up to 64 ug/mL by broth microdilution susceptibility assay. Type of assay: functional, organism-based. The essentials: as §1
The subject of assay [3] is Stenotrophomonas maltophilia. Nature of the assay: Antimicrobial activity against Stenotrophomonas maltophilia up to 64 ug/mL by broth microdilution susceptibility assay. The class given is functional, organism-based. The essentials:
as §1

Assay [4] has as its system Enterococcus faecalis. Nature of the assay: Antimicrobial activity against Enterococcus faecalis by broth microdilution susceptibility assay. Type of assay: functional. The essentials:
(§2)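 Broth microdilution susceptibility testing; the value recorded is the minimum inhibitory concentration of growth, given in μg/mL, and sometimes reported as a range.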

Assay [5] deals with Micrococcus luteus. Nature of the assay: Antimicrobial activity against Micrococcus luteus by broth microdilution susceptibility assay. The class given is functional. The essentials: as §2

`CC[C@H](/C=C/[C@@H](C)[C@H]1CC[C@H]2[C@@H]3CC=C4C[C@@H](O)CC[C@]4(C)[C@H]3CC[C@]12C)C(C)C`: the outcome in the assay with P388 was inactive.

Turning to `CCCCCc1cc2cc(OC)cc(O)c2c(=O)[nH]1`, the result with P388, in the assay on Cryptococcus neoformans, in the assay on Streptococcus pneumoniae, in the assay on Escherichia coli, with Enterococcus faecalis [1] and in the assay with Micrococcus luteus [2] was inactive. Moreover, the result (in the assay on Enterobacter cloacae; in the assay on Neisseria gonorrhoeae; with Candida albicans; in the assay on Staphylococcus aureus; in [3]) was inactive.

In the case of `COC(=O)c1cc(O)cc(OC)c1Oc1cc(C)cc(O)c1C(=O)OC`, the result in the assay with P388, in the assay with Cryptococcus neoformans, in the assay with Streptococcus pneumoniae, with Escherichia coli, with Enterococcus faecalis [1] and with Micrococcus luteus [2] was inactive. Besides, the result (in the assay with Enterobacter cloacae; in the assay on Neisseria gonorrhoeae; in the assay on Candida albicans; with Staphylococcus aureus; in assay [3]) was inactive.

For the molecule `COc1cc(C)c2c(=O)c3c(O)cc(OC)cc3oc2c1`, the result with P388, in the assay with Cryptococcus neoformans, in the assay with Streptococcus pneumoniae, in the assay with Escherichia coli, with Enterococcus faecalis [1] and in the assay on Micrococcus luteus [2] was inactive. The result (with Enterobacter cloacae; in the assay with Neisseria gonorrhoeae; in the assay on Candida albicans; in the assay on Staphylococcus aureus; in assay [3]) was inactive.

With `COc1c(OC)c2oc(=O)c3cc(O)c(OC)c4oc(=O)c(c1O)c2c43`, the result with P388, with Cryptococcus neoformans, in the assay with Streptococcus pneumoniae, in the assay on Escherichia coli, in the assay with Enterococcus faecalis [1] and in the assay on Micrococcus luteus [2] was inactive. The outcome (with Enterobacter cloacae; in the assay with Neisseria gonorrhoeae; with Candida albicans; with Staphylococcus aureus; in [3]) was inactive.

With `COc1cc(C)c(C(=O)Oc2cc(C)c(C(=O)O)c(OC)c2)c(O)c1`, the result in the assay with P388, in the assay on Cryptococcus neoformans, in the assay on Streptococcus pneumoniae, in the assay on Escherichia coli, in the assay on Enterococcus faecalis [1] and in the assay on Micrococcus luteus [2] was inactive. In addition, the outcome (in the assay with Enterobacter cloacae; in the assay with Neisseria gonorrhoeae; with Candida albicans; in the assay with Staphylococcus aureus; in assay [3]) was inactive.

Consider `COC(=O)[C@]12Oc3ccc(-c4ccc5c(c4O)C(=O)C4=C(O)C[C@@H](C)[C@H](O)[C@@]4(C(=O)OC)O5)c(O)c3C(=O)C1=C(O)C[C@@H](C)[C@@H]2O` [SECALONIC ACID A], for which, in the assay on P388 (read-out: ED50 (the source's name)), the EC50 is 3.5 µg/mL (≈ 5.48 µM). In addition, the MIC (commonly the lowest concentration found to suppress growth) was 32 µg/mL (≈ 50.1 µM) against Enterococcus faecalis [4] and 4 µg/mL (≈ 6.26 µM) with Micrococcus luteus [5].
